The subject of data set [1] is Mus musculus. Description: Antiinflammatory activity in Swiss albino mouse assessed as reduction in carrageenan-induced paw edema at 40 mg/kg, po relative to control. The data set is classed as functional. Also noted: scale not given: the % may be the effect or the level left. The essentials: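 Intraplantar carrageenan, compound po in CMC; volume of right hind paw measured 4 h after carrageenan injection and compared with saline/carrageenan-treated controls; percent oedema reduction.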
(In the carrageenan paw model, swelling and tenderness develop within hours.)

The test system of data set [2] is Liver. As to the kind of experiment: Induction of nitric oxide production in Wistar rat liver homogenate assessed as nitrate level at 1 mM after 1 to 150 mins. In kind it is functional, tissue-based.
The nature of data set [3]: Stability of the compound in simulated gastric fluid assessed as compound remaining at pH 1.5 after 120 mins by LC-MS/MS analysis. In kind it is physicochemical. To be noted: read-out: Stability. The essentials: (§1)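 1 mM DMSO stock added to 0.01 M PBS (pH 7.4) or 0.05 M simulated gastric fluid without pepsin (pH 1.5 with HCl); incubated in hybridisation oven; aliquots at 0, 30, 60, 120 min quenched with ice-cold acetonitrile containing internal standard; parent remaining (%) measured.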

The target of data set [4] is T1, Prostaglandin G/H synthase 1 (Mus musculus, UniProt P22437).
T1 sequence (P22437 whole entry): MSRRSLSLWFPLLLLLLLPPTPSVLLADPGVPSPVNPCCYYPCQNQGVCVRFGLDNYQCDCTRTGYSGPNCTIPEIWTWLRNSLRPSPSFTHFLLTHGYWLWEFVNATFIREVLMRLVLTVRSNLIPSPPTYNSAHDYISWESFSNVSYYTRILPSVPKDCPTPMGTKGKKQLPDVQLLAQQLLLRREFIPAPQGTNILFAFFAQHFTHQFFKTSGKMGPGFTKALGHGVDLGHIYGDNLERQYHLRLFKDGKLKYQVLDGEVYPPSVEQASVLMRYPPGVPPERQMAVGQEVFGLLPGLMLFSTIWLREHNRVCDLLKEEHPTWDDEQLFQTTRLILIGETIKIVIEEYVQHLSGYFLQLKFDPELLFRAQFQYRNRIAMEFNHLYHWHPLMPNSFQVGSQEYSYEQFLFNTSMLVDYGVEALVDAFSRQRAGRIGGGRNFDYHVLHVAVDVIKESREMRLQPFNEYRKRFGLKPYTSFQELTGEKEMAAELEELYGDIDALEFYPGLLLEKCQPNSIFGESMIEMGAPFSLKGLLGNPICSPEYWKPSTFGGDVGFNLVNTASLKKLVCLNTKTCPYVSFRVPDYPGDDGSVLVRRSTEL
As to the kind of experiment: Inhibition of COX-1 in mouse J774 cells using arachidonic acid as substrate assessed as inhibition of prostaglandin E2 production preincubated for 15 mins followed by substrate addition measured after 30 mins by RIA. The data set is classed as cell-based. The essentials: (§2)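 J774 murine macrophages pretreated 15 min with compound (10 µM; lower concentrations 0.01–1 µM where needed), then incubated 30 min at 37 °C with 15 µM arachidonic acid; supernatant PGE2 measured by RIA. Triplicate wells, mean of three experiments of percent inhibition versus control; IC50 by sigmoidal fit.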

The subject of data set [5] is Liver. Description: Induction of nitric oxide production in Wistar rat liver homogenate assessed as NOx level at 1 mM. In kind it is functional, tissue-based. To be noted: TDE = time-dependent effect.
A short description of data set [6]: Stability of the compound in simulated gastric fluid assessed as compound remaining at pH 1.5 after 30 mins by LC-MS/MS analysis. The data set is classed as physicochemical. To be noted: read-out: Stability. The essentials:
as §1

A further data set deals with Thoracic aorta. As to the kind of experiment: Ex vivo vasorelaxant activity in Wistar rat endothelium thoracic aortic ring assessed as reduction of KCl-induced contraction in presence of guanylate cyclase inhibitor ODQ. The data set is classed as functional. The essentials:
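Endothelium-denuded thoracic aortic rings from male Wistar rats (250–350 g) in oxygenated Tyrode-type buffer at 37 °C, isometric tension recording. Rings precontracted with 30 mM KCl, then 3-fold increasing compound concentrations (1 nM–10 µM) added, also with 1 µM ODQ preincubated. Emax as % of KCl tone; pIC50; mean ± SE of 6–10 experiments.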

The subject of data set [7] is Mus musculus. Description: Antihyperalgesic activity in Swiss albino mouse assessed as reduction in carrageenan-induced inflammation at 40 mg/kg, po after 120 mins relative to control. In kind it is functional. The arrangement: scale not given: the % may be the effect or the level left.
Data set [8] can be described thus: Solubility of the compound in simulated gastric fluid at pH 1.5 after 90 mins by HPLC analysis. In kind it is ADME. The essentials:
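DMSO stock (20 mM) diluted 2 µL into 198 µL PBS 0.01 M pH 7.4 or pepsin-free SGF 0.05 M pH 1.5, duplicate wells, shaken 90 min at 300 rpm. Filtrates analysed by HPLC with photodiode-array detection against seven-point standards (1–200 µM).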

A short description of data set [9]: Clearance in Wistar rat at 10 mg/kg, iv by LC-MS/MS analysis. The data set is classed as ADME, organism-based. The arrangement: dose 10 mg/kg, route intravenous. To be noted: in vivo. The essentials: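 Male Han Wistar rats, three per route, single 10 mg/kg/5 mL dose iv or po in 5% DMSO, 5% Cremophor EL, 0.1% Tween 80 in 150 mM phosphate buffer pH 7. Jugular-vein blood sampled, plasma methanol-precipitated, parent and hydroxy metabolite quantified by LC–MS/MS in positive ESI MRM mode (LLOQ 1–15 ng/mL).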

For data set [10], the target named is T2, Prostaglandin G/H synthase 1 (Mus musculus) (UniProt P22437).
T2 sequence (whole entry): T1 sequence (P22437 whole entry)
As to the kind of experiment: Inhibition of COX-1 in mouse J774 cells using arachidonic acid as substrate assessed as inhibition of prostaglandin E2 production at 10 uM preincubated for 15 mins followed by substrate addition measured after 30 mins by RIA. In kind it is cell-based. The essentials: as §2

The target in data set [11] is Prostaglandin G/H synthase 1 (Homo sapiens, UniProt P23219). Description: Inhibition of COX-1 in human whole blood assessed as thromboxane B2 production by RIA.
Sequence of Prostaglandin G/H synthase 1 (Homo sapiens, UniProt P23219) (P23219 whole entry): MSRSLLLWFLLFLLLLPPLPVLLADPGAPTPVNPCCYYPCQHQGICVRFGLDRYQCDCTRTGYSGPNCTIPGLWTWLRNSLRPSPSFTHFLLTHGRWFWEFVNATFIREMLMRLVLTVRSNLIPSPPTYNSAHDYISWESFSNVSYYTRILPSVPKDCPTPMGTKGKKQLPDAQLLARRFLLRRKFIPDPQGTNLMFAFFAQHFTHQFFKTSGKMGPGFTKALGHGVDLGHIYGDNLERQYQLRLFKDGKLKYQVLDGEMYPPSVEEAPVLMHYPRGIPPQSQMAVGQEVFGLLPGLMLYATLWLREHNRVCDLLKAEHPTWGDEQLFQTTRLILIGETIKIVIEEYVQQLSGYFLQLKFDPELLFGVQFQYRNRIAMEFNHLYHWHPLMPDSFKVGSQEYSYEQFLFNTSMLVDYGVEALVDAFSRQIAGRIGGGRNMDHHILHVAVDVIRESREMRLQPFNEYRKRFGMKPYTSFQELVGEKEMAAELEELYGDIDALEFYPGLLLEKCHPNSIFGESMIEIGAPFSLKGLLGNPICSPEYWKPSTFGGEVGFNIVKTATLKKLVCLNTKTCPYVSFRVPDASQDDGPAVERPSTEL
The subject of data set [12] is Mus musculus. As to the kind of experiment: Analgesic activity in Swiss albino mouse assessed as reduction of acetic acid-induced writhing at 10 mg/kg, po measured every 10 mins after 5 mins of administration relative to control. Also noted: scale not given: the % may be the effect or the level left. In kind it is functional. The essentials:
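Male Swiss albino mice (23–25 g), compound given orally in CMC vehicle; writhing induced by 0.6% acetic acid (10 mL/kg) ip. Stretching movements counted for 10 min, starting 5 min after administration; percent reduction versus CMC-treated animals.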
A general note: Writhing tests count abdominal constrictions after an irritant is injected.

In data set [13] the test system is Mus musculus. As to the kind of experiment: Antihyperalgesic activity in Swiss albino mouse assessed as reduction in carrageenan-induced inflammation at 40 mg/kg, po after 60 mins relative to control. In kind it is functional. The arrangement: scale not given: the % may be the effect or the level left.

In brackets after ≈: the same amount, converted by molar mass. Activity calls are given as the source filed them. The rule behind the calls is not given here.

For orientation: IC50 means the concentration needed to halve the response being measured. In general, solubility refers to how much of the substance goes into solution per volume. One may read the clearance as the rate of elimination divided by the concentration. As usually defined, the inhibition is the drop in the measured response relative to a control, in per cent.

As for `Cc1c(CC(=O)NCCO[N+](=O)[O-])cc(-c2ccc(S(C)(=O)=O)cc2)n1-c1ccc(F)cc1`, the Activity in the data set on Mus musculus [1] is 10%; in the data set with Liver [2], 38.3 µM; in the data set on Liver [5], “tde”; with Mus musculus [7], 0%; in the data set with Mus musculus [12], 63%; with Mus musculus [13] it was 60%. Besides, the remaining at 2 h in data set [3] is 100%. In addition, the values for the IC50 in data set [4] and in [11] were above 10000 nM and 600 nM, respectively. For the same compound, in data set [6], the remaining at 0.5 h was 100%. Further, in the data set with Thoracic aorta, the result was inactive. Also, the solubility at 1.5 h in [8] is 147 µM (≈ 69.9 µg/mL). Moreover, the clearance in data set [9] is 10 mL/min. Moreover, the inhibition in data set [10] stood at 9%.

(Values after ChEMBL document CHEMBL3102735, “Enhancing the pharmacodynamic profile of a class of selective COX-2 inhibiting nitric oxide donors” (Bioorg Med Chem, 2014).)
